Data: PubChem BioAssay AID652287 (Sanford-Burnham Center for Chemical Genomics, 2013)
“And” between values parts separate entries of the source, which are not always exact repeats. Identical values can stand only once. The source made the active and inactive calls.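 The calls were made as follows: active = compounds with IC50 of 20 µM or lower; inactive = the rest.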

Biological target: Fatty acid synthase (Homo sapiens) (UniProt P49327)
Assay: inhibition of FAS-TE enzyme activity – biochemical, endpoint fluorescence, OMFH substrate, round 2, powder samples, SAR follow-up (AID 652287)
Conditions: recombinant FAS-TE, OMFH fluorogenic substrate
In short: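 Read-out basis: Fluorescence of released enzymatic product, across compound doses | System: FAS-TE enzyme | Amount: 0.9 µM FAS-TE enzyme, final | Times: Enzyme reaction 60 min at room temperature | Doses: Dose-response series, 5.5% DMSO final | Detection: Fluorescence endpoint, Ex 480 nm, Em 540 nm | Reagent: OMFH fluorogenic substrate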

Sequence of Fatty acid synthase (Homo sapiens) (P49327 whole entry, looked up): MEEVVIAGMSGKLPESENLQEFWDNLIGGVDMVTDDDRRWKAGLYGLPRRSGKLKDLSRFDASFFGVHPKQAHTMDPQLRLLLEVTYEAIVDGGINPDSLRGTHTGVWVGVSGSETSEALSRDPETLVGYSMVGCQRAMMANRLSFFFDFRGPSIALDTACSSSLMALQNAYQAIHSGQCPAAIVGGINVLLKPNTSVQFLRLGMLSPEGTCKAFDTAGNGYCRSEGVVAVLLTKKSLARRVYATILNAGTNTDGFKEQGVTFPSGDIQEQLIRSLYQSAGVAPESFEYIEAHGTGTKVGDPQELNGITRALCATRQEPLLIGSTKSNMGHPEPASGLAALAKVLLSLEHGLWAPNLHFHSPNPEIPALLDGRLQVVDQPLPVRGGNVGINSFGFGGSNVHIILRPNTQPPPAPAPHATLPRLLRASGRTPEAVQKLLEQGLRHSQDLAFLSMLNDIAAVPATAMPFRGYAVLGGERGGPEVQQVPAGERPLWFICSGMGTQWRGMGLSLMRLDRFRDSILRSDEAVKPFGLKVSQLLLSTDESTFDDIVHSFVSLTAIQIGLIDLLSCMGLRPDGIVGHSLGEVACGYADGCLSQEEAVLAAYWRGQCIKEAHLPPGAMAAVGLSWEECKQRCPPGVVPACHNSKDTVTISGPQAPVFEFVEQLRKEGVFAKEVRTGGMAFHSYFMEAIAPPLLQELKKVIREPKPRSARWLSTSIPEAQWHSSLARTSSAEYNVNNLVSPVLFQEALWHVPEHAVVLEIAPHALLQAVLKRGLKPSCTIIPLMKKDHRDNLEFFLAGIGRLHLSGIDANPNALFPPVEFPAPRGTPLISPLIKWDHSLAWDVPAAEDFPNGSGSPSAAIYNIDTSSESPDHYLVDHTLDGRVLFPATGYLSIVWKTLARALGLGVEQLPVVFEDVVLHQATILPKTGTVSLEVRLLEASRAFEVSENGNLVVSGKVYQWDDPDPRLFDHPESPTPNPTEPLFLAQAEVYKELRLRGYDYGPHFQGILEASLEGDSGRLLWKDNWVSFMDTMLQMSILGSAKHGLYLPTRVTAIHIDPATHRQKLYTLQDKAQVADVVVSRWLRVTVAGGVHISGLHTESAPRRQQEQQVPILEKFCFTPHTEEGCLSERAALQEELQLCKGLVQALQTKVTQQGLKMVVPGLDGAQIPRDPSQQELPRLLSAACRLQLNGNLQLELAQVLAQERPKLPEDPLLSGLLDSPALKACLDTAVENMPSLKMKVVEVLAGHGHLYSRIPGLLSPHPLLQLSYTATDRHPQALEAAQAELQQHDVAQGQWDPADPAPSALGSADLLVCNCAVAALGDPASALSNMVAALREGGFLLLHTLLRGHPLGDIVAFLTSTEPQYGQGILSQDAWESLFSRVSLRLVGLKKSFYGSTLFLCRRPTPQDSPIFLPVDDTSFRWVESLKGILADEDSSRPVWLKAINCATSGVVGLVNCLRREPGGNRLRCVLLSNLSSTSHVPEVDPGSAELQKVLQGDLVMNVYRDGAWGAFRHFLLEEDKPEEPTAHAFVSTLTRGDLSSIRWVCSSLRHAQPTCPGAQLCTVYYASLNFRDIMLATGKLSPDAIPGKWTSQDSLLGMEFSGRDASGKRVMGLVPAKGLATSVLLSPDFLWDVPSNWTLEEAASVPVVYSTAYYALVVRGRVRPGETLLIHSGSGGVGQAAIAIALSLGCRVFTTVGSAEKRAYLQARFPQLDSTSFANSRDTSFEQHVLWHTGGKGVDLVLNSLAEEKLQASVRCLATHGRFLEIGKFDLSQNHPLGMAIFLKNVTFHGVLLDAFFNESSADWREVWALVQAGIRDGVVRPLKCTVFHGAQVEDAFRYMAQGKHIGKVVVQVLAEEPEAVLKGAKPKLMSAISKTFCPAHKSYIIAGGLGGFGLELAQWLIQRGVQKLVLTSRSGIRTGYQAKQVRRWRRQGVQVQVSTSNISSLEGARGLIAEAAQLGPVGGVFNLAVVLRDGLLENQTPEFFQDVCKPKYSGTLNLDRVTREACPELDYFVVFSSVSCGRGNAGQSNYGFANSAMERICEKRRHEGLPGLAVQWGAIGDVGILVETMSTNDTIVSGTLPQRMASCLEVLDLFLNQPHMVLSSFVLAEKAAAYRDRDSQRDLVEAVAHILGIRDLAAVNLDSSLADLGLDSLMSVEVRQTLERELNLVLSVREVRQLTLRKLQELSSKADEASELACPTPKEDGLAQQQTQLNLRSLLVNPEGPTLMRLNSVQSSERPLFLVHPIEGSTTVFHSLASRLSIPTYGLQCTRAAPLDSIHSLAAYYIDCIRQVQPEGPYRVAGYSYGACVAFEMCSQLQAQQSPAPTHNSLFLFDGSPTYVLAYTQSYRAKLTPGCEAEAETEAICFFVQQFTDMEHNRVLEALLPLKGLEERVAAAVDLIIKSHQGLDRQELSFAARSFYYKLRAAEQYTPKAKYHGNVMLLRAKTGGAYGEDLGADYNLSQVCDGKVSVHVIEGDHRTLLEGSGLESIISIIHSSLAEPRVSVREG

| SMILES | IC50 |
| --- | --- |
| CCCCCC(=O)Nc1nc(-c2ccc(S(=O)(=O)N3CCCCC3C)cc2)cs1 (stereo not drawn) | 580 nM |
| CCC(C)C(=O)Nc1nc(-c2ccc(S(=O)(=O)N3CCCCC3C)cc2)cs1 (stereo not drawn) | 285 nM |
| CCCCCCC(=O)Nc1nc(-c2ccc(S(=O)(=O)N(CC)CC)cc2)cs1 | 1390 nM |
| CCC(CC)C(=O)Nc1nc(-c2ccc(S(=O)(=O)N3CCC(C)CC3)cc2)cs1 | 1830 nM |
| CCC(CC)C(=O)Nc1nc(-c2ccc(S(=O)(=O)N(CC)CC)cc2)cs1 | 328 nM |
| CCC(C)C(=O)Nc1nc(-c2ccc(S(=O)(=O)N(CC)CC)cc2)cs1 (stereo not drawn) | 1130 nM and 154 nM |
| CCCCC(=O)Nc1nc(-c2ccc(S(=O)(=O)N3CCCCC3C)cc2)cs1 (stereo not drawn) | 382 nM |
| CC(C)CC(=O)Nc1nc(-c2ccc(S(=O)(=O)N3CCC(C)CC3)cc2)cs1 | inactive |
| CCCCCC(=O)Nc1nc(-c2ccc(S(=O)(=O)N3CCC(C)CC3)cc2)cs1 | 745 nM |
| CCC(C)C(=O)Nc1nc(-c2ccc(S(=O)(=O)N3CCCC3)cc2)cs1 (stereo not drawn) | 145 nM |
| CC1CCN(S(=O)(=O)c2ccc(-c3csc(NC(=O)C(C)C)n3)cc2)CC1 | 511 nM |
| CCCCCCCCCCC[C@H](C[C@@H]1OC(=O)[C@H]1CCCCCC)OC(=O)[C@@H](NC=O)C(C)C | 107 nM |
| CCC(C)C(=O)Nc1nc(-c2ccc(S(=O)(=O)N3CCC(C)CC3)cc2)cs1 (stereo not drawn) | 409 nM |
| Cn1c(SCC(=O)Nc2ncc(C(F)(F)F)cc2Cl)nnc1-c1ccc(Cl)cc1 | 686 nM |

Results, then the compound that gave them:

| IC50 | SMILES |
| --- | --- |
| 196 nM | CCCCCC(=O)Nc1nc(-c2ccc(S(=O)(=O)N(CC)CC)cc2)cs1 |
| 257 nM | CCC(CC)C(=O)Nc1nc(-c2ccc(S(=O)(=O)N3CCCC3)cc2)cs1 |
| 1640 nM | CC(C)CC(=O)Nc1nc(-c2ccc(S(=O)(=O)N3CCCC3)cc2)cs1 |
| 141 nM | CCCCCC(=O)Nc1nc(-c2ccc(S(=O)(=O)N3CCCC3)cc2)cs1 |
| 846 nM | CCCCCCC(=O)Nc1nc(-c2ccc(S(=O)(=O)N3CCCC3)cc2)cs1 |
| 4470 nM | CCCCCCC(=O)Nc1nc(-c2ccc(S(=O)(=O)N3CCC(C)CC3)cc2)cs1 |
| 204 nM | CCCCC(=O)Nc1nc(-c2ccc(S(=O)(=O)N3CCOCC3)cc2)cs1 |
| 343 nM | CN(Cc1ccc(C(C)(C)C)cc1)C(=O)Cc1ccc(S(=O)(=O)N2CCOCC2)s1 |
| 4320 nM | CCCCCCC(=O)Nc1nc(-c2ccc(S(=O)(=O)N3CCCCC3C)cc2)cs1 (stereo not drawn) |
